Data published in ChEMBL document CHEMBL4364279, “Design, synthesis, in-silico and biological evaluation of novel chalcone-O-carbamate derivatives as multifunctional agents for the treatment of Alzheimer's disease” (Eur J Med Chem, 2019).
Active and inactive are the calls of the source. The rule behind the calls is not given here.

Columns and labels:
[1] = target: T1, Amine oxidase [flavin-containing] B (Homo sapiens, UniProt P27338); test: biochemical; assay type: cell-based
T1 sequence (P27338 whole entry): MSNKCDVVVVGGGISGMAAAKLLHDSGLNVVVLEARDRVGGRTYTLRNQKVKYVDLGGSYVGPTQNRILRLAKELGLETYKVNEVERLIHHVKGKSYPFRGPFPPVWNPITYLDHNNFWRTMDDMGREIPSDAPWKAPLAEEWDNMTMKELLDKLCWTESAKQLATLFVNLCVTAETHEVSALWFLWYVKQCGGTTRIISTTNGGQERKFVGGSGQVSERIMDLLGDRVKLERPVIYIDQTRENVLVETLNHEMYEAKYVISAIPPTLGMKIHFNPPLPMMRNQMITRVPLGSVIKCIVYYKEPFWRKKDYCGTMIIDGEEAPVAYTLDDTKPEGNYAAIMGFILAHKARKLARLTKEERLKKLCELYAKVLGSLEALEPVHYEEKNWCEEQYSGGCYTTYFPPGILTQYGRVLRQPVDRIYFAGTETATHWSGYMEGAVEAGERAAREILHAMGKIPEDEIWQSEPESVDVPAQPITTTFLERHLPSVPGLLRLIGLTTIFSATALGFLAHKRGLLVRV

[2] = Antioxidant activity assessed as trolox equivalents of AAPH radical scavenging activity preincubated for 15 mins followed by AAPH addition and measured every minute for 90 mins by ORAC-FL assay; assay type: functional
[3] = target: Acetylcholinesterase (AChE) (Electrophorus electricus, UniProt O42275); test: Inhibition of electric eel AChE at 25 uM using acetylthiocholine iodide as substrate incubated for 15 mins by Ellman's method relative to control; settings: electric eel acetylcholinesterase (isolated enzyme), probe acetylthiocholine iodide
Acetylcholinesterase (AChE), sequence (O42275 whole entry): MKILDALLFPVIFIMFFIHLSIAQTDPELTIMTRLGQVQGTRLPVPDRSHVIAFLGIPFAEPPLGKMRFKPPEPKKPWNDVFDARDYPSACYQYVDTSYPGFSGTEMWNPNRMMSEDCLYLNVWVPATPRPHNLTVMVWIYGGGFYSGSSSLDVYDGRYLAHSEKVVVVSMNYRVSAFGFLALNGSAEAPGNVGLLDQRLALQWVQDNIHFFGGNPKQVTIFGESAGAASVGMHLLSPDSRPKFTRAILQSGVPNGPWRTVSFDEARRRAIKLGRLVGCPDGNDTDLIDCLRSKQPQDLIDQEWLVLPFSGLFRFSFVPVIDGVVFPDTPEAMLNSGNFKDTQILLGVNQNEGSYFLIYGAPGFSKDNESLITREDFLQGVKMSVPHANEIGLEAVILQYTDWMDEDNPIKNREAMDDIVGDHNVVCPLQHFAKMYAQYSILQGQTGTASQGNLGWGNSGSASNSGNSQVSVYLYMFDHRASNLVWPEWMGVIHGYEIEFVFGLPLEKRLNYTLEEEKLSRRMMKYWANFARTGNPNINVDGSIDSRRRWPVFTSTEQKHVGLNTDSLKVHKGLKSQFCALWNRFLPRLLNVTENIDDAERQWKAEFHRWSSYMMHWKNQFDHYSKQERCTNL

[4] = target: T2, Amine oxidase [flavin-containing] A (Homo sapiens, UniProt P21397); test: Inhibition of recombinant human MAO-A expressed in baculovirus infected BTI insect cells at 12.5 uM using kynuramine as substrate measured after 30 mins by fluorescence based assay relative to control; settings: 0.5 h
T2 sequence (P21397 whole entry): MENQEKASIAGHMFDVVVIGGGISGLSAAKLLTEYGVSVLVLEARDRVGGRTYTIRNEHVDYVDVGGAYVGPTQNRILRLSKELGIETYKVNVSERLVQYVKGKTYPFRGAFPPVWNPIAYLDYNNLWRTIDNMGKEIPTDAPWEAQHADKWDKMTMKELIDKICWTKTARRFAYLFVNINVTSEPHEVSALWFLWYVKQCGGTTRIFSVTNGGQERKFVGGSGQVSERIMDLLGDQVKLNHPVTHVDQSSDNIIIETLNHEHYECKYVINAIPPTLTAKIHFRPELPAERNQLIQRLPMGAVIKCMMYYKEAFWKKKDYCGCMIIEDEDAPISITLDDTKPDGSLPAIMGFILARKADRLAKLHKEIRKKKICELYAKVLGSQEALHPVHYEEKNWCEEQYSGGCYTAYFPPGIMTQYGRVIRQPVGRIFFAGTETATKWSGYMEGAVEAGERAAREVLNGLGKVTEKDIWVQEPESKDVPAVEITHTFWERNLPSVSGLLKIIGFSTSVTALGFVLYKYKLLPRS

[5] = target: Amyloid-beta precursor protein (Homo sapiens) (UniProt P05067); test: Inhibition of self-induced amyloid beta (1 to 42) (unknown origin) aggregation at 25 uM after 24 hrs by thioflavin-T based fluorescence assay relative to control
Amyloid-beta precursor protein (Homo sapiens), sequence (P05067 whole entry): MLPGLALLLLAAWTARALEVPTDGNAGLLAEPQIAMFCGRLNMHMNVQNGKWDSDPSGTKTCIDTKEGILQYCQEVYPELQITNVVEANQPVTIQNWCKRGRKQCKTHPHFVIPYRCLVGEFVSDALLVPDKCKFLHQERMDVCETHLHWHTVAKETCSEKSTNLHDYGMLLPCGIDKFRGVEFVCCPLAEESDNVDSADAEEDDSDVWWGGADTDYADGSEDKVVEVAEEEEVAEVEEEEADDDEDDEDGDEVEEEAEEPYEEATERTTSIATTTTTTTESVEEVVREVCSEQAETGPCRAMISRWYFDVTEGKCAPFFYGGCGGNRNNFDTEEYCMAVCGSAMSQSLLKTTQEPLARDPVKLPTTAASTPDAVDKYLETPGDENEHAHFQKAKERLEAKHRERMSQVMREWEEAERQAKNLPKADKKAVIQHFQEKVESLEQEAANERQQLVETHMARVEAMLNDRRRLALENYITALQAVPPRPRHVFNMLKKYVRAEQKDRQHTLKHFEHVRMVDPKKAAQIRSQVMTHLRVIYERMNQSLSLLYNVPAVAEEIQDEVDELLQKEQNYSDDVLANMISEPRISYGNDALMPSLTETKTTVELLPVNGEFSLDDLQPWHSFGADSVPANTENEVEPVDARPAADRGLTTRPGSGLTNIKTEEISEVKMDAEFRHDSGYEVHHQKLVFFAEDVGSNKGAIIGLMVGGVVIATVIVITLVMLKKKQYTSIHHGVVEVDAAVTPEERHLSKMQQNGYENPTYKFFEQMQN

[6] = target: Cholinesterase (Equus caballus, UniProt P81908); test: Inhibition of equine serum BuChE using S-butyrylthiocholine iodide as susbtrate preincubated for 6 mins followed by substrate addition measured up to 3 mins by Ellman's method
Cholinesterase, sequence (P81908 whole entry): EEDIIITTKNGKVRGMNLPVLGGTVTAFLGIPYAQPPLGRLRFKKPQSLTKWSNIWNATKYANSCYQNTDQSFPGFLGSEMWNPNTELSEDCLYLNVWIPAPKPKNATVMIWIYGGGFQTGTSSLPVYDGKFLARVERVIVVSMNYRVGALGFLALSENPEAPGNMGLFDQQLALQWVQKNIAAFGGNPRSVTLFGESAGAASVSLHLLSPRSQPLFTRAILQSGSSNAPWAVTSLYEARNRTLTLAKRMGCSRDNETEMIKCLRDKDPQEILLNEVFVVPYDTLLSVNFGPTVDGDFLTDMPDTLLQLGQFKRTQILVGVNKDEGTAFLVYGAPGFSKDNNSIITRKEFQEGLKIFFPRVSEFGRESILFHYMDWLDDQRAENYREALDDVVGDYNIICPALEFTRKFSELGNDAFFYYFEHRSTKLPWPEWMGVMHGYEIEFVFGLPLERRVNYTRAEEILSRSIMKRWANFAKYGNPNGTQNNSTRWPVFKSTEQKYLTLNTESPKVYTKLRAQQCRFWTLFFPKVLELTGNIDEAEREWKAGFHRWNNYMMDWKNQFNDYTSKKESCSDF

[7] = target: Cholinesterase (Equus caballus) (UniProt P81908); test: Reversible inhibition of equine serum BuChE assessed as enzyme activity at IC50 using butyrylthiocholine iodide as substrate by Ellman's method relative to control; set-up: scale not given: the % may be the effect or the level left
Cholinesterase (Equus caballus), sequence (P81908 whole entry, the tested form may be a part): as the sequence (P81908 whole entry) above

[8] = test system: Mus musculus; test: Reversal of scopolamine-induced memory cognitive memory impairment in Kunming mouse assessed as change in spontaneous alteration behavior at 6 mg/kg, ig pretreated for 30 mins followed by scopolamine challenge and after 30 mins by Y-maze test (reference value: 45.6%); assay type: functional
[9] = target: Cholinesterase (Equus caballus) (UniProt P81908); test: Reversible inhibition of equine serum BuChE assessed as enzyme activity at 0.1 times IC50 using butyrylthiocholine iodide as substrate by Ellman's method relative to control; set-up: scale not given: the % may be the effect or the level left
Method in brief: (§1)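 Reversibility tested by recovery of equine serum BuChE activity after dilution of inhibitor, with activity monitored over time up to 240 min by the Ellman method (DTNB read at 412 nm). Activity expressed relative to untreated control. Three independent experiments.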

[10] = target: Cholinesterase (Equus caballus) (UniProt P81908); test: Reversible inhibition of equine serum BuChE assessed as enzyme activity at 0.1 times IC50 using butyrylthiocholine iodide as substrate measured at 120 mins by Ellman's method relative to control; set-up: scale not given: the % may be the effect or the level left
Method in brief: as §1

[11] = test system: Mus musculus; test: Effect on total arm entries in Kunming mouse model of scopolamine-induced cognitive impairment in at 6 mg/kg, ig pretreated for 30 min followed by scopolamine challenge and measured after 30 mins by Y-maze test; assay type: ADME, organism-based; settings: in vivo, po, 0.5 h
[12] = target: Cholinesterase (Equus caballus) (UniProt P81908); test: Inhibition of equine serum BuChE at 25 uM using S-butyrylthiocholine iodide as susbtrate preincubated for 6 mins followed by substrate addition measured up to 3 mins by Ellman's method
[13] = Inhibition of Cu2+-induced amyloid beta (1 to 42 residues) (unknown origin) aggregation at 25 uM after 24 hrs by thioflavin-T based fluorescence assay relative to control
Method in brief: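 Aβ1-42 (25 µM) and Cu2+ (25 µM) incubated at 37 °C for 24 h with or without compound (25 µM). ThT (5 µM in 50 mM glycine-NaOH, pH 8.5) then added; fluorescence read at ex 446/em 490 nm. Inhibition = (1−IFi/IFc)×100 after background subtraction. Three independent experiments.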

[14] = Disaggregation of Cu2+ induced preformed fibrils of amyloid beta (1 to 42) (unknown origin) at 25 uM preincubated with Cu2+ for 24 hrs followed by compound addition and measured after 24 hrs by thioflavin-T based fluorescence assay relative to control
Method in brief: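 Aβ1-42 (25 µM) and Cu2+ (25 µM) preincubated at 37 °C for 24 h, then compound (25 µM) added and incubated a further 24 h at 37 °C. ThT (5 µM in 50 mM glycine-NaOH, pH 8.5) added; fluorescence at ex 446/em 490 nm, background subtracted, % vs no-compound control. Three independent experiments.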

[15] = test system: PC-12; test: Neuroprotective activity against H2O2-induced cell death in rat PC12 cells assessed as cell viability at 1 uM pretreated for 2 hrs followed by H2O2 addition measured after 30 mins by MTT assay (reference value: 49.6%); assay type: functional; settings: read-out: Activity
[16] = Metal chelating activity of the compound assessed as formation of Fe2+-compound complex at 37.5 uM after 30 mins by UV-vis absorption spectra analysis
Method in brief: (§2)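 Metal binding examined by plate-reader absorbance scan using CuCl2, ZnCl2, AlCl3, FeSO4, CuCl and Fe(NO3)3 as metal sources.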

[17] = Metal chelating activity of the compound assessed as formation of Zn2+-compound complex at 37.5 uM after 30 mins by UV-vis absorption spectra analysis
Method in brief: as §2

[18] = test system: PC-12; test: Neuroprotective activity against H2O2-induced cell death in rat PC12 cells assessed as cell viability at 10 uM pretreated for 2 hrs followed by H2O2 addition measured after 30 mins by MTT assay (reference value: 49.6%); assay type: functional; settings: read-out: Activity
[19] = in vitro; settings: PAMPA, pH 7.4
[20] = Metal chelating activity of the compound assessed as formation of Al3+-compound complex at 37.5 uM after 30 mins by UV-vis absorption spectra analysis
Method in brief: as §2

[21] = Metal chelating activity of the compound assessed as formation of Cu2+-compound complex at 37.5 uM after 30 mins by UV-vis absorption spectra analysis
Method in brief: as §2

## O=C(/C=C/c1cccc(OC(=O)N2CCOCC2)c1)c1ccccc1OC(=O)N1CCOCC1
[1]
  IC50: 5.2 µM
[2]
  Activity: 0.32 µMequiv/µM
[3]
  inhibition at 0.25 h, 25 µM: 20.8%
[4]
  inhibition at 12.5 µM: 20.9%
[5]
  inhibition: 49.2%
[6]
  IC50: 2 µM

## CCN(C)C(=O)Oc1cccc([C@H](C)N(C)C)c1 [RIVASTIGMINE]
[7]
  Activity: 49.8%
[8]
  Activity: 65.3%
[9]
  Activity: 46.9%
[10]
  Activity: 71.6%
[11]
  Activity: Non-Toxic

## O=C(/C=C/c1cccc(O)c1)c1ccccc1O
[1]
  IC50: 1.1 µM
[2]
  Activity: 2.6 µMequiv/µM
[3]
  inhibition at 0.25 h, 25 µM: 23.3%
[12]
  inhibition: 28.9%
[4]
  inhibition at 12.5 µM: 28.1%
[5]
  inhibition: 70.6%

## COc1cc(/C=C/C(=O)CC(=O)/C=C/c2ccc(O)c(OC)c2)ccc1O
[13]
  inhibition: 73.4%
[14]
  Activity: 58.2%

## COc1cc2c(cc1OC)C(=O)C(CC1CCN(Cc3ccccc3)CC1)C2 (stereo unspecified)
[7]
  Activity: 54.1%
[10]
  Activity: 104%

## CN(C)C(=O)Oc1cccc(/C=C/C(=O)c2ccccc2O)c1
[1]
  IC50: 0.8 µM
[2]
  Activity: 1.1 µMequiv/µM
[3]
  inhibition at 0.25 h, 25 µM: 28.8%
[4]
  inhibition at 12.5 µM: 19.9%
[5]
  inhibition: 60.2%
[6]
  IC50: 2.51 µM

## CON(C)C(=O)Oc1cccc(/C=C/C(=O)c2ccccc2OC(=O)N(C)OC)c1
[1]
  IC50: 4.6 µM
[2]
  Activity: 0.32 µMequiv/µM
[3]
  inhibition at 0.25 h, 25 µM: 45.4%
[4]
  inhibition at 12.5 µM: 10.3%
[5]
  inhibition: 49.9%
[6]
  IC50: 1.5 µM

## CON(C)C(=O)Oc1cccc(/C=C/C(=O)c2ccccc2O)c1
[1]
  IC50: 2.6 µM
[2]
  Activity: 1.2 µMequiv/µM
[3]
  inhibition at 0.25 h, 25 µM: 30.4%
[4]
  inhibition at 12.5 µM: 33.8%
[5]
  inhibition: 61.4%
[6]
  IC50: 3.2 µM

## CCN(CC)C(=O)Oc1cccc(/C=C/C(=O)c2ccccc2OC(=O)N(CC)CC)c1
[1]
  IC50: 3.3 µM
[2]
  Activity: 0.31 µMequiv/µM
[3]
  inhibition at 0.25 h, 25 µM: 21.9%
[4]
  inhibition at 12.5 µM: 21.1%
[5]
  inhibition: 51.5%
[6]
  IC50: 3.1 µM

## O=C(/C=C/c1cccc(OC(=O)N(c2ccccc2)c2ccccc2)c1)c1ccccc1O
[1]
  IC50: 4.9 µM
[2]
  Activity: 1.1 µMequiv/µM
[3]
  inhibition at 0.25 h, 25 µM: 18.9%
[4]
  inhibition at 12.5 µM: 18.2%
[6]
  IC50: 56.2 µM

## CN(C)C(=O)Oc1cccc(/C=C/C(=O)c2ccccc2OC(=O)N(C)C)c1
[1]
  IC50: 2.9 µM
[2]
  Activity: 0.32 µMequiv/µM
[3]
  inhibition at 0.25 h, 25 µM: 11.7%
[4]
  inhibition at 12.5 µM: 18.9%
[6]
  IC50: 4.5 µM

## CCN(CC)C(=O)Oc1cccc(/C=C/C(=O)c2ccccc2O)c1
[1]
  IC50: 1.8 µM
[2]
  Activity: 1.3 µMequiv/µM
[3]
  inhibition at 0.25 h, 25 µM: 16.9%
[4]
  inhibition at 12.5 µM: 38.1%
[6]
  IC50: 4.8 µM

## O=C(/C=C/c1cccc(OC(=O)N(c2ccccc2)c2ccccc2)c1)c1ccccc1OC(=O)N(c1ccccc1)c1ccccc1
[1]
  IC50: 6.3 µM
[2]
  Activity: 0.33 µMequiv/µM
[3]
  inhibition at 0.25 h, 25 µM: 27.1%
[4]
  inhibition at 12.5 µM: 18.2%
[6]
  IC50: 42.6 µM

## CCN(C)C(=O)Oc1cccc(/C=C/C(=O)c2ccccc2OC(=O)N(C)CC)c1
[15]
  viability at 1 µM: 53.7%
[1]
  IC50: 3.7 µM
[16]
  Activity: inactive
[17]
  Activity: inactive
[2]
  Activity: 0.35 µMequiv/µM
[3]
  inhibition at 0.25 h, 25 µM: 35.4%
[18]
  viability at 10 µM: 63.2%
[19]
  Papp at 100 ug/ml: 23.1 ×10⁻⁶ cm/s
[7]
  Activity: 49.7%
[4]
  inhibition at 12.5 µM: 28.4%
[5]
  inhibition: 53.1%
[20]
  Activity: inactive
[21]
  Activity: inactive
[9]
  Activity: 50.7%
[10]
  Activity: 70.9%
[6]
  IC50: 1.2 µM

## O=C(/C=C/c1cccc(OC(=O)N2CCOCC2)c1)c1ccccc1O
[1]
  IC50: 3.1 µM
[2]
  Activity: 1.2 µMequiv/µM
[3]
  inhibition at 0.25 h, 25 µM: 24.3%
[4]
  inhibition at 12.5 µM: 17.4%
[6]
  IC50: 5.1 µM
